Screening results as filed in PubChem BioAssay.
HTRA1 inh – inhibitors of human serine peptidase HTRA1. recombinant HTRA1, FP-rhodamine activity-based probe, fluorescence polarization. inhibition, % at 5.96 µM. actives 0.5% (n = 340,000); in the data active = inhibition above about 36%
Target sequence (Q92743 whole entry, looked up): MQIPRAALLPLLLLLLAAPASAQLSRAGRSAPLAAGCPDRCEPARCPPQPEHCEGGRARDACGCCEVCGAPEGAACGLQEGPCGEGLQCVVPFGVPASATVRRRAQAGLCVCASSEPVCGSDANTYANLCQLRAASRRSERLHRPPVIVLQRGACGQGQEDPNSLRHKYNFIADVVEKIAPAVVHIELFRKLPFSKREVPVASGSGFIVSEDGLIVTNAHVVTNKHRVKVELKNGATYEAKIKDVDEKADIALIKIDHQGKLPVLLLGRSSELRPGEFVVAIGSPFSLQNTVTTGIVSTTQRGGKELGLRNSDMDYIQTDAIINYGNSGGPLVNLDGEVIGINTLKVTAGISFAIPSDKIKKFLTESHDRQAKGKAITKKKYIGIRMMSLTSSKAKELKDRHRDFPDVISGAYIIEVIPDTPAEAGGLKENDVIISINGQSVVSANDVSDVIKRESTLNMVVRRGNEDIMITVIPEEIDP
ABHD4 inh – inhibits mouse alpha/beta hydrolase domain 4 | actives 0.54% (n = 370,000) | inhibition, % at 8.92 µM | Q8VD66 | AID 720543 | purified mABHD4, FP-Rh probe fluorescence polarization;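 active = inhibition exceeding the mean over every tested compound plus 3 SD, cut at about 30% in these data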
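assay system = mABHD4 protein | compound dosing = single nominal dose of 8.92 µM, 0.89% DMSO final | read-out basis = percent inhibition of probe binding, normalized to plate controls | schedule = Enzyme–compound pre-incubation 45 min, then probe 60 min, both 25 °C | detection = fluorescence polarization, excitation 525 nm, emission 598 nm, BODIPY TMR filters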
PAFAH1B2 inh – PAFAH1B2 (human) inhibition. P68402. recombinant PAFAH1B2, FP-rhodamine activity probe, fluorescence polarization. inhibition, % at 3.39 µM. actives 1.2% (n = 340,000);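 active = inhibition above the mean of all tested compounds plus 3 SD, cut at about 24% in these data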
pPAFAH inh – pPAFAH (human) enzyme inhibition; Q13093; recombinant pPAFAH, FP-rhodamine probe fluorescence polarization; inhibition, % at 3.39 µM; actives 1.5% (n = 330,000); AID 463082;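 active = inhibition above the mean inhibition across the screen plus 3 SD, cut at about 25% in these data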;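 note: inhibitors block binding of the rhodamine activity-based probe so polarization drops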
PAFAH1B3 inh – blocks human PAF acetylhydrolase 1B catalytic subunit 3 | Q15102 | recombinant PAFAH1B3, FP-rhodamine probe, fluorescence polarization | inhibition, % at 3.39 µM | actives 0.28% (n = 340,000) | AID 492972;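 active = inhibition above the screen-wide average of all tested compounds plus 3 SD, cut at about 25% in these data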
Target sequence (Q15102 whole entry, looked up): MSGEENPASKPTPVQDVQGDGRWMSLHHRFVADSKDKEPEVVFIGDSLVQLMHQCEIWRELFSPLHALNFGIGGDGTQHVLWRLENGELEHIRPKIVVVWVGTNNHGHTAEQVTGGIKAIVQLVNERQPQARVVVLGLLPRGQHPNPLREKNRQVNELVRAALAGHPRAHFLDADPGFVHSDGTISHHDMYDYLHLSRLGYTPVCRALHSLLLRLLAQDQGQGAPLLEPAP
PAFAH2 inh – PAFAH2 (human) inhibition; recombinant PAFAH2, FP-rhodamine activity probe, fluorescence polarization; actives 0.99% (n = 340,000); inhibition, % at 3.39 µM; AID 492956;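 active = inhibition above the mean over all tested compounds plus 3 SD, cut at about 30% in these data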;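 note: inhibitors block probe labeling of enzyme so polarization drops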
ABHD4 confirm – confirmation of mouse ABHD4 inhibitors; shares compounds with ABHD4 inh; purified mABHD4, FP-Rh probe fluorescence polarization; inhibition, % at 8.92 µM; actives 55% (n = 1,800); AID 720658;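 active = mean inhibition across replicates above the hit cutoff set in the primary screen, cut at about 30% in these data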
Of the large screens only hits and unclear results are named; the others gave an inactive call (follow-up assays come after a bar, where shown). Only some compounds are listed: those with a hit (about 2.8% of all), similar ones and a draw of the others.

COc1ccc(C2Nc3ccccc3C(=O)N2Cc2ccco2)cc1COc1c(C)cc(NC(C)=O)cc1C (stereo unspecified)	none (no result: HTRA1 inh, PAFAH1B2 inh, pPAFAH inh, PAFAH1B3 inh, PAFAH2 inh)
Cc1cc2cc(CNC(=O)C(C)Oc3ccccc3)ccc2n1C (stereo unspecified)	ABHD4 inh 34 | ABHD4 confirm inactive
COC(=O)[C@]12C[C@H](CC(=O)NCCc3ccccc3OC)C(=O)N(Cc3ccc(Cl)cc3Cl)C1=C[C@H](C1CCCC1)O[C@@H]2C	none (no result: HTRA1 inh, PAFAH1B2 inh, pPAFAH inh, PAFAH1B3 inh, PAFAH2 inh)
CCOc1ccc(S(=O)(=O)Nc2ccc(C(=O)NCCCN3CCOCC3)cc2)cc1	none
COc1ccc(CCNS(=O)(=O)c2c(C)n[nH]c2C)cc1	none (no result: HTRA1 inh, PAFAH1B2 inh, pPAFAH inh, PAFAH1B3 inh, PAFAH2 inh)
O=C(CNc1cccc2ccccc12)N/N=C/c1ccccn1	ABHD4 inh 39 (no result: HTRA1 inh, PAFAH1B2 inh, PAFAH1B3 inh, PAFAH2 inh) | ABHD4 confirm 31
O=C(NCC(c1ccccc1)c1ccccc1)[C@H](Cc1ccccc1)NC1(C(=O)NC2CCCCC2)CCCCCC1	none (no result: HTRA1 inh, PAFAH1B2 inh, pPAFAH inh, PAFAH1B3 inh, PAFAH2 inh)
Cc1cc2cc(CNC(=O)c3ccc(S(=O)(=O)N4CCCCC4)cc3)ccc2n1C	ABHD4 inh 87, pPAFAH inh 31 | ABHD4 confirm inactive
CCOC(=O)Cn1cc(CN2C(C(=O)OC)CN(Cc3ccc(OC)cc3)CCS2(=O)=O)nn1 (stereo unspecified)	none (no result: HTRA1 inh, PAFAH1B2 inh, pPAFAH inh, PAFAH1B3 inh, PAFAH2 inh)
COc1ccc2nc(NC(=O)Nc3cccc4ccccc34)sc2c1	ABHD4 inh 30.1 | ABHD4 confirm inactive
CC(NCC(O)COCCC12CC3CC(CC(C3)C1)C2)c1ccccc1 (stereo unspecified)	ABHD4 inh 31 | ABHD4 confirm inactive
CC(C)C1Nc2c(O)cc(Cl)c([N+](=O)[O-])c2C2C=CCC21 (stereo unspecified)	ABHD4 inh 58.1, PAFAH1B2 inh 42.4 (no result: pPAFAH inh) | ABHD4 confirm 35.5
Cn1c(CNc2ccccc2F)nc2ccccc21	none (no result: HTRA1 inh, PAFAH1B2 inh, pPAFAH inh, PAFAH1B3 inh, PAFAH2 inh)
CC(C)NC(=O)Cn1cnc2c(cnn2-c2ccc(F)cc2)c1=O	none
Nc1c(-c2ccc(C(F)(F)F)cc2)nc2ncccn12	ABHD4 inh 37.7 (no result: HTRA1 inh, PAFAH1B2 inh, pPAFAH inh, PAFAH1B3 inh, PAFAH2 inh) | ABHD4 confirm inactive
CC(C)=CCC/C(C)=C/C[C@]12C[C@H](C(=O)O)N(C(=O)OC(C)(C)C)[C@@H]1N(C(=O)OC(C)(C)C)c1ccccc12	ABHD4 inh 51 (no result: HTRA1 inh, PAFAH1B2 inh, pPAFAH inh, PAFAH1B3 inh, PAFAH2 inh) | ABHD4 confirm 40
Cc1ccc(CNc2nc(NCc3ccccc3)nc3ccsc23)c(C)c1	ABHD4 inh 34.9 (no result: HTRA1 inh, PAFAH1B2 inh, pPAFAH inh, PAFAH1B3 inh, PAFAH2 inh) | ABHD4 confirm 47.2
Cc1cccc(NC(=O)/C(C#N)=C/c2ccc(F)cc2)n1	none
Oc1ccc(/C=N/Nc2nc(N3CCCC3)nc(N3CCCC3)n2)cc1O	ABHD4 inh 29.9 | ABHD4 confirm inactive
CCCCCCN1CCS(=O)(=O)N(Cc2ccc(Cl)cc2)C(C(=O)OC)C1 (stereo unspecified)	none (no result: HTRA1 inh, PAFAH1B2 inh, pPAFAH inh, PAFAH1B3 inh, PAFAH2 inh)
CC(C)(O)C#Cc1ccc(CN2CCN(Cc3ccsc3)C(CCO)C2)s1 (stereo unspecified)	ABHD4 inh 93 | ABHD4 confirm inactive
Cc1ccccc1Cn1cc(COC(=O)N2CCOCC2)nn1	none (no result: HTRA1 inh, PAFAH1B2 inh, pPAFAH inh, PAFAH1B3 inh, PAFAH2 inh)
CCOc1ccc(CCNC(=O)COC(=O)/C=C/c2ccc(C)o2)cc1OCC	none
CCOc1ccccc1N1CN(C2CCCCC2)CNC1=S	ABHD4 inh 70 (no result: HTRA1 inh, PAFAH1B2 inh, PAFAH1B3 inh, PAFAH2 inh) | ABHD4 confirm inactive
O=C(CSc1nc2ccccc2s1)N1CCCCC1	none
COc1ccc(NC(=O)c2ccccc2NC(=O)NC2CCCCC2)cc1	ABHD4 inh 46.8 | ABHD4 confirm inactive
CCOC(=O)Cc1nc2ccccc2[nH]1	none
COC(=O)C(=Cc1ccc(-c2ccsc2C(=O)OC)o1)C(=O)OC	none
CCOC(=O)c1c(C)n2c3c(cc(C)cc13)CCC2	ABHD4 inh 31 | ABHD4 confirm inactive
O=C(O)c1ccc(N2CCN(c3ccc(Cl)cc3)CC2)c([N+](=O)[O-])c1	ABHD4 inh 38.0 | ABHD4 confirm 46.8
O=C(NCCCl)NNC(=O)c1cc2ccccc2cc1O	none
COc1cccc(C(C(=O)NC2CCCC2)N2CCN(c3cc(C)ccc3C)CC2)c1OC (stereo unspecified)	ABHD4 inh 48 (no result: HTRA1 inh, PAFAH1B2 inh, pPAFAH inh, PAFAH1B3 inh, PAFAH2 inh) | ABHD4 confirm inactive
COC(=O)[C@]1(C)CN(C(=O)OC(C)(C)C)C2=C1C(=O)C[C@](C)(C(=O)OC(C)(C)C)C2	none (no result: HTRA1 inh, PAFAH1B2 inh, pPAFAH inh, PAFAH1B3 inh, PAFAH2 inh)
Cc1ccc(CNC(=O)c2ccc(S(=O)(=O)N3CCCC3)cc2)cc1	none (no result: PAFAH1B2 inh, pPAFAH inh, PAFAH1B3 inh, PAFAH2 inh)
O=C(CN1C(=O)/C(=C2\SC(=S)N(CCS(=O)(=O)O)C2=O)c2ccccc21)Nc1cccc(Br)c1	ABHD4 inh 67.5 | ABHD4 confirm 83.5
Cc1cc2cc(CNC(=O)c3ccc(S(=O)(=O)N4CCCC4)cc3)ccc2n1C	ABHD4 inh 39 | ABHD4 confirm inactive
Nc1cc(Cl)nc(N/N=C/c2c(O)ccc3ccccc23)n1	ABHD4 inh 32.0 | ABHD4 confirm inactive
O=C1C(=Cc2ccco2)C(=O)c2ccccc21	ABHD4 inh 35, pPAFAH inh 28 | ABHD4 confirm inactive
O=C1N=c2ccccc2=C1c1sc(=S)n(-c2ccc(O)cc2)c1O	ABHD4 inh 38.1 | ABHD4 confirm inactive
CN(c1ccc(O)cc1)c1nc(O)c(C2=c3ccccc3=NC2=O)s1	ABHD4 inh 43.1 | ABHD4 confirm 64.9
O=C(NC1CCCCN(Cc2cccc(F)c2)C1=O)c1ccc2ccccc2c1 (stereo unspecified)	none (no result: HTRA1 inh, PAFAH1B2 inh, pPAFAH inh, PAFAH1B3 inh, PAFAH2 inh)
CCN1CCc2c(sc(NC(=O)c3ccc(S(=O)(=O)N4CCOCC4)cc3)c2C(N)=O)C1	none
COc1cc(/C=N/NC(=S)NC2CC3C=CC2C3)cc(OC)c1OC (stereo unspecified)	ABHD4 inh 29.7 (no result: HTRA1 inh, PAFAH1B2 inh, PAFAH1B3 inh, PAFAH2 inh) | ABHD4 confirm 37.8
COCCCNC(=O)c1ccc(Cn2c(=O)c3ccccc3n(Cc3ccc([N+](=O)[O-])cc3)c2=O)cc1	none (no result: HTRA1 inh, PAFAH1B2 inh, pPAFAH inh, PAFAH1B3 inh, PAFAH2 inh)
CCc1noc(C)c1C(=O)N(C)CC(=O)Nc1ccc(Br)cc1C	ABHD4 inh 41.0 | ABHD4 confirm inactive
